Data set [1] addresses T1, LC3/Nicotinamide phosphoribosyltransferase (Homo sapiens) (UniProt P43490+Q9BXW4+Q9GZQ8+Q9H492). Briefly: Autophagosome tethering activity at NAMPT overexpressing human A2780 cells assessed as lysosome-mediated degradation of NAMPT at 3 uM incubated for 48 hrs. Type of data set: cell-based. Put shortly:
(§1)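 A2780 cells were exposed to compound for 48 h. The medium was then removed and the cells washed three times with PBS and lysed on ice in RIPA buffer for 30 min. Lysates were centrifuged at 1.2 × 10^5 g, 4 °C, for 15 min. Protein was quantified by BCA and denatured at 100 °C. Blots were blocked in 5% BSA/TBST for 2 h, probed with primary antibody at 4 °C overnight and secondary for 1 h, and NAMPT was read on Odyssey.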

Data set [2] has as its target T2, Nicotinamide phosphoribosyltransferase (Homo sapiens, UniProt P43490). Briefly: Inhibition of NAMPT (unknown origin) measured after 90 mins by measuring fluorescence intensity.
Target sequence in this assay (P43490 whole entry): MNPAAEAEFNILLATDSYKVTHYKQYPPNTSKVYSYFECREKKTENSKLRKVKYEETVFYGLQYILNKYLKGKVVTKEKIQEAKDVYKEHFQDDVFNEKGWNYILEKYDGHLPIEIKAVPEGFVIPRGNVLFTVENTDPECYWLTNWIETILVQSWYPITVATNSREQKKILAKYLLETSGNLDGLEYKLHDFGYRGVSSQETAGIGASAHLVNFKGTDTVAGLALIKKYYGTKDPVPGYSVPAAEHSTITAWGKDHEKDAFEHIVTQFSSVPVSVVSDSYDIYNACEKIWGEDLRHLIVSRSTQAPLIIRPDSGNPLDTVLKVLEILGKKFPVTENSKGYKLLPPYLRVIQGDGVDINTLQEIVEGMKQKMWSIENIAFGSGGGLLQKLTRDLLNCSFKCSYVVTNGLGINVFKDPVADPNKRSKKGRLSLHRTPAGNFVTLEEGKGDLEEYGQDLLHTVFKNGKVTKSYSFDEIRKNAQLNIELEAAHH
Data set [3] deals with T1, LC3/Nicotinamide phosphoribosyltransferase (Homo sapiens). Briefly: Autophagosome tethering activity at NAMPT overexpressing human A2780 cells assessed as lysosome-mediated degradation of NAMPT at 0.1 uM incubated for 48 hrs. Type of data set: cell-based. Put shortly: as §1
Data set [4] concerns A2780. The data set is described as follows: Antiproliferative activity against human A2780 cells overexpressing NAMPT assessed as cell growth inhibition incubated for 72 hrs. The class given is functional, cell-based. The settings on record: A2780, 72 h.
Data set [5] concerns HCT-116. Briefly: Antiproliferative activity against human HCT-116 cells expressing NAMPT assessed as cell growth inhibition incubated for 72 hrs. Type of data set: functional, cell-based.
Data set [6] addresses T2, Nicotinamide phosphoribosyltransferase. The data set is described as follows: Binding affinity to NAMPT in human A2780 cell lysate assessed as thermal stability incubated at 51 to 63 degree Celsius for 4 hrs by Western blotting based CETSA method. The class given is subcellular. Put shortly:
(§2)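 CETSA: A2780 cells were seeded at × 107/well and incubated overnight at 37 °C, 5% CO2. Compound was added at the indicated concentration for 4 h. Cells were collected and lysed by three 5-min liquid-nitrogen freeze cycles, then centrifuged at 1.2 × 10^5 g, 4 °C, for 15 min. Supernatants were denatured at 100 °C and protein level was detected by SDS-PAGE.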
A general note: A western blot detects proteins with antibodies after separation by electrophoresis.
Target sequence in this assay (P43490 whole entry, looked up): as the sequence (P43490 whole entry) above

For data set [7], the target named is T3, Microtubule-associated protein 1 light chain 3 beta (Homo sapiens, UniProt Q9GZQ8). The data set is described as follows: Binding affinity to LC3B (unknown origin) assessed as dissociation constant by surface plasmon resonance analysis.
Data set [8] relates to MDA-MB-231. The data set is described as follows: Antiproliferative activity against human MDA-MB-231 cells overexpressing NAMPT assessed as cell growth inhibition incubated for 72 hrs. Type of data set: functional, cell-based.
Data set [9] in a line: Stability of compound in 1640 culture medium measured up to 72 hrs by HPLC analysis. Type of data set: physicochemical.
Data set [10] relates to A2780. Briefly: Binding affinity to KSP in human A2780 cell lysate incubated at 51 to 63 degree Celsius for 4 hrs by Western blotting based CETSA method. Type of data set: subcellular. In outline:
as §2

The target of data set [11] is T3, Microtubule-associated protein 1 light chain 3 beta. Briefly: Binding affinity to human recombinant LC3B assessed as dissociation constant incubated for 30 mins by fluorescence anisotropy assay. Put shortly:
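Fluorescence anisotropy used fluorescein-labeled ispinesib as the tracer, diluted to 50 nM in HEPES buffer, final 25 nM. A twofold serial dilution of LC3 protein in HEPES buffer was added. KD was derived from anisotropy. Measurements were done in triplicate and given as mean ± standard deviation.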

Data set [12] deals with HeLa. The data set is described as follows: Drug localization in human HeLa cells by measuring colocalization with lysosome probe treated for 2 hrs by confocal microscopy. The class given is functional, cell-based. Put shortly: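 HeLa cells were treated with the green fluorescent probe for 2 h, then stained with a red lysosome probe for another 1.5 h. Colocalization was imaged by confocal microscopy.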

A short description of data set [13]: Inhibition of kinesin spindle protein (unknown origin). Also noted: species or system Homo sapiens.
Data set [14] has as its target T3, Microtubule-associated protein 1 light chain 3 beta. The data set is described as follows: Binding affinity to human recombinant LC3B assessed as dissociation constant by isothermal titration calorimetry. In outline: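 Reverse titration of recombinant LC3B (1500 μM in syringe) into a cell holding 100 μM ligand, in 20 mM HEPES-HCl pH 7.3, 100 mM NaCl, 1% DMSO, at 25 °C. Injections were spaced 120 s apart so the signal returned to baseline. Thermodynamic parameters and KD came from the titration isotherm.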

Data set [15] concerns A2780. Briefly: Cytotoxicity against human A2780 cells. Type of data set: functional, cell-based.

The source made the active and inactive calls. The calls are words filed in the database; no cut-off is given here.

This is an account of results in ChEMBL document CHEMBL5154920, “Ispinesib as an Effective Warhead for the Design of Autophagosome-Tethering Chimeras: Discovery of Potent Degraders of Nicotinamide Phosphoribosyltransferase (NAMPT)” (J Med Chem, 2022).

Usually IC50 stands for the concentration that inhibits the measured activity by half. In the case of `Cc1ccc(C(=O)N(CCCNC(=O)CCOCCOCCOCCN2CCN(S(=O)(=O)c3ccc(NC(=S)NCc4cccnc4)cc3)CC2)[C@@H](c2nc3cc(Cl)ccc3c(=O)n2Cc2ccccc2)C(C)C)cc1`, the results for the Activity in data set [1] and in [3] were 91% and 76%, respectively. The half-inhibitory concentration (IC50) in data set [2] turned out to be 10 nM.
For orientation: Kd means the equilibrium constant for the complex coming apart. In the case of `Cc1ccc(C(=O)N(CCCNC(=O)CCCCCCCCN2CCN(S(=O)(=O)c3ccc(NC(=S)NCc4cccnc4)cc3)CC2)[C@@H](c2nc3cc(Cl)ccc3c(=O)n2Cc2ccccc2)C(C)C)cc1`, the Activity in data set [1] turned out to be 91%; in data set [3], 90%. Besides, the results for the concentration for half-maximal inhibition (IC50) in data set [4] and in data set [2] were 46 nM and 23 nM, respectively. The outcome in data set [5], in data set [6], in data set [8] and in data set [10] was Active. Further, the Kd in data set [7] was 933 nM. In addition, in data set [9], the Stability entry is given as “Stable”.
As for `Cc1ccc(C(=O)N(CCCNC(=S)Nc2ccc3c(c2)C(=O)OC32c3ccc(O)cc3Oc3cc(O)ccc32)[C@@H](c2nc3cc(Cl)ccc3c(=O)n2Cc2ccccc2)C(C)C)cc1`, in data set [11], the Kd was 175 nM. Further, the outcome in data set [12] was Active.
For `Cc1ccc(C(=O)N(CCCNC(=O)CCCCCCCCCCN2CCN(S(=O)(=O)c3ccc(NC(=S)NCc4cccnc4)cc3)CC2)[C@@H](c2nc3cc(Cl)ccc3c(=O)n2Cc2ccccc2)C(C)C)cc1`, the results for the Activity in data set [1] and in [3] were 93% and 33%, respectively. In addition, in data set [2], the IC50 came to 13 nM.
Turning to `O=S(=O)(c1ccc(NC(=S)NCc2cccnc2)cc1)N1CCNCC1`, the IC50 in data set [4] is 490 nM.
`Cc1ccc(C(=O)N(CCCNC(=O)CCCCCCN2CCN(S(=O)(=O)c3ccc(NC(=S)NCc4cccnc4)cc3)CC2)[C@@H](c2nc3cc(Cl)ccc3c(=O)n2Cc2ccccc2)C(C)C)cc1`: the Activity in data set [1] amounted to 86%; in data set [3] it was 9%. The same compound registered an IC50 in data set [2] of 15 nM.
Taken in the same sequence, the figures for `Cc1ccc(C(=O)N(CCCNC(=O)CCCCCCCCCN2CCN(S(=O)(=O)c3ccc(NC(=S)NCc4cccnc4)cc3)CC2)[C@@H](c2nc3cc(Cl)ccc3c(=O)n2Cc2ccccc2)C(C)C)cc1` were 92%, 85% and 34 nM.
For `Cc1ccc(C(=O)N(CCCNC(=O)CCCCCCCN2CCN(S(=O)(=O)c3ccc(NC(=S)NCc4cccnc4)cc3)CC2)[C@@H](c2nc3cc(Cl)ccc3c(=O)n2Cc2ccccc2)C(C)C)cc1`, the Activity in [1] turned out to be 83%; in data set [3], 1%. This compound showed an IC50 in data set [2] of 19 nM.
In the case of `Cc1ccc(C(=O)N(CCCN)[C@H](c2nc3cc(Cl)ccc3c(=O)n2Cc2ccccc2)C(C)C)cc1`, in [13], it took 0.5 nM to reach half-maximal inhibition (IC50). In addition, the dissociation constant Kd in [14] came to 11800 nM. Moreover, the result in [15] was Active.
As to `Cc1ccc(C(=O)N(CCCNC(=O)CCOCCN2CCN(S(=O)(=O)c3ccc(NC(=S)NCc4cccnc4)cc3)CC2)[C@@H](c2nc3cc(Cl)ccc3c(=O)n2Cc2ccccc2)C(C)C)cc1`, the results for the Activity in [1] and in data set [3] were 86% and 1%, respectively. Also, the IC50 in [2] came out at 10 nM.
